# In the library only some 2.6% were active in any assay of this set; here they are far more common.
# CHO parental Ca: ATP-evoked calcium signal inhibitors, parental CHO, primary screen, counter-screen for OX1R antagonist project, cell-based, fluorescence, Fluo-8 calcium dye. parental CHO-K1, ATP-induced calcium, Fluo-8 fluorescence. inhibition, % at 5.6 µM. 0.63% of 330,000 active. AID 463079, 2010;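 active means inhibition above that plate's mean sample inhibition plus 3 SD, cut at about 26% in these data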;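 further: 0% = ATP-challenged DMSO wells and 100% = DMSO wells without ATP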
#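 Assay system: untransfected parental CHO cell line. Also added: ATP agonist challenge. Dosing: one dose, 5.6 µM nominal. Measured by: Fluo-8 fluorescence. Read-out: % inhibition. Benchmarks: ATP wells versus no-ATP DMSO wells. Repeats: no replicates.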
# OXTR agonist: human OXTR agonists, primary screen, fluorescence, CHO-OTR cells, Fluo-8 calcium. 0.32% of 320,000 active. Fluo-8 calcium fluorescence; normalized: DMSO 0%, oxytocin 100%. activation, % at 3 µM. Oxytocin receptor (Homo sapiens), P30559;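 active means activation above the mean of all tested compounds plus 3 SD, cutoff set per screening run, cut at about 20% in these data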;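 further: peak over basal fluorescence ratio from a 100 s FLIPR kinetic read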
# OXTR potentiator: human OXTR potentiators, primary screen, fluorescence, CHO-OTR cells, Fluo-8 calcium; Oxytocin receptor (Homo sapiens), P30559; Fluo-8 calcium fluorescence, potentiator mode; 0% = oxytocin EC15, 100% = EC100; activation, % at 3 µM; 0.061% of 320,000 active;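 active means activation above that plate's cutoff, the mean activation of tested compounds plus 3 SD, cut at about 6.6% in these data, passing the limit was not always enough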;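 further: 100% uses oxytocin at 75 nM as the full agonist control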
#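 Replication – single well per compound, singlicate · Assay system – CHO cell line stably expressing human OTR · Timing – 6 min pre-incubation, 100 s read · Measure – normalized max/min fluorescence ratio, % activation · Doses – 3.0 µM, one dose · Detection – Fluo-8 calcium dye fluorescence · Probe or stimulus – oxytocin near EC15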
# OX1R antag-1: antagonists of human orexin 1 receptor (OX1R); Orexin/Hypocretin receptor type 1 (Homo sapiens), O43613; OX1R-expressing cells, FRET antagonist read-out; 1.8% of 330,000 active; inhibition, % at 6.6 µM; in the data active means inhibition mostly above about 38%, no sharp cut-off; inactive means mostly below about 40%;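 further: 0% = agonist challenge alone and 100% = reference antagonist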
# Target sequence (O43613 whole entry, looked up): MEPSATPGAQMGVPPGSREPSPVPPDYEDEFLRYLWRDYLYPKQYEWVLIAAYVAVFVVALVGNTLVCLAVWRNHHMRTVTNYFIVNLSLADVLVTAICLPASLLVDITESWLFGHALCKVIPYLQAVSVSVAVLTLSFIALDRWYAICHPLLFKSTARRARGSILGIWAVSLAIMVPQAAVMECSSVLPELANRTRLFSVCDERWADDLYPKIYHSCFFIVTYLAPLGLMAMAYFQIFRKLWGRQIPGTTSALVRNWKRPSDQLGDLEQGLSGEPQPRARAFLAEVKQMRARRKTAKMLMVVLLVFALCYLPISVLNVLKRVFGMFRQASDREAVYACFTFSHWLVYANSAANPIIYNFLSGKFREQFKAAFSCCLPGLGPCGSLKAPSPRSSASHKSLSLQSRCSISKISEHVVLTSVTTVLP
# V1aR counter: agonists of human V1a receptor, primary screen, counter-screen for OXTR agonist project, fluorescence, CHO-V1R cells | Vasopressin V1a receptor (Homo sapiens), P37288 | Fluo-8 calcium fluorescence, agonist mode; 0% DMSO, 100% 3 nM vasopressin | AID 2797, 2010 | 0.25% of 320,000 active | activation, % at 3 µM;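 active means activation above the mean activation of all tested compounds plus 3 SD, per screening run, cut at about 20% in these data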;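 further: signal is peak over basal fluorescence ratio across a 100 second FLIPR read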
# OX1R antag-2: OX1R (HCRTR1) antagonists, primary screen, fluorescence, CHO/OX1R cells, Fluo-8 calcium, orexin A. Orexin/Hypocretin receptor type 1 (Homo sapiens), O43613. Fluo-8 calcium fluorescence. inhibition, % at 5 µM. 0.43% of 330,000 active;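 active means inhibition above its plate's threshold, mean inhibition of all tested compounds on the plate plus 3 SD, cut at about 37% in these data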;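 further: 0% = orexin A challenge wells and 100% = SB-334867-A antagonist wells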
# * marks the source's active call; other numbers are inactive results; . = not tested or not shown.
SMILES,CHO parental Ca,OXTR agonist,OXTR potentiator,OX1R antag-1,V1aR counter,OX1R antag-2
COc1ccc2cc(C(=O)/C=C/c3cc(OC)c(OC)c(OC)c3)ccc2c1,-19,2,-14,70*,3,24
Clc1cccc(-c2ccc(/C=N/n3cnnc3)o2)c1,-4,-1,-6,7,0,9
O=C(Nc1ccccc1C(=O)N1CCCCCC1)c1cccc([N+](=O)[O-])c1,-30,-1,-9,53*,-1,-8
COc1cc(C2Nc3ccc4ncccc4c3C3=C2C(=O)CCC3)cc(OC)c1O (stereo not given),-9,2,3,68*,3,-14
Cn1c(=O)c(NCCO)c2c3c(cccc31)C(=O)c1ccccc1-2,96*,522*,-22,74,569*,103*
COc1ccc(C(CNC(=O)CCC(=O)c2ccc(C)s2)N2CCOCC2)cc1 (stereo not given),-24,1,-4,3,1,-22
Cc1ccccc1OCc1nnc(SC(C)C(=O)O)n1Cc1ccccc1 (stereo not given),-20,0,-9,63*,0,4
NS(=O)(=O)c1ccc(CCNC(=O)c2cc3ccccc3oc2=O)cc1,-7,2,-5,21,2,12
Cc1ccc(-c2[nH]c3ccccc3c2SCCNC(=O)c2cc3ccccc3oc2=O)cc1,-8,-2,-9,24,1,6
CC(C)=CCC[C@](C)(OC1OC(COC2OCC(O)C(O)C2O)C(O)C(O)C1O)C1CC[C@]2(C)C1C(O)CC1[C@@]3(C)CCC(O[C@@H]4O[C@H](CO)C(O)C(O)C4O[C@@H]4OC(CO)C(O)C(O)C4O)C(C)(C)C3CC[C@]12C (stereo not given in full),0,0,-5,14,2,-8
Cc1ccc(S(=O)(=O)c2c(C)nn(C(C)(C)C)c2OC(=O)CC(C)C)cc1,31*,0,-1,16,-1,-12
CC1(C(=O)N2CC3(CC(c4cccc([N+](=O)[O-])c4)=NO3)C[C@H]2C(=O)NCC(N)=O)CC1 (stereo not given in full),-2,-1,-10,48*,1,-6
CN(C)c1nc(N)nc(-c2nc3ccccc3s2)n1,-28,-2,-2,58*,-1,-12
COC(=O)c1c(C)[nH]c(C=O)c1-c1ccccc1,-12,1,-9,11,1,-12
CC(=O)C(=Nc1ccccc1Cl)NNc1ccc(Cl)cc1,-3,-3,-8,77*,-1,-17
O=C1CN(C(=O)c2ccccc2F)C(c2ccccc2)c2cc(Cl)ccc2N1 (stereo not given),-25,0,-7,2,4,-28
O=C(CCl)NCCN1C(=O)S/C(=C\c2cccnc2)C1=O,6,0,-10,49,0,-6
C=CCn1c(=N)c(C(=O)OCC)cc2c(=O)n3cccc(C)c3nc21,-9,0,-6,110*,0,-15
CCn1c2ccccc2c(=O)c2ccccc21,14,0,-17,67*,-2,-10
Cc1csc(=NC(=O)c2ccccc2)n1C,-6,-1,-1,9,1,-13
COc1cc(/C=C2\SC(=Nc3ccccc3)NC2=O)cc(Cl)c1O,39*,89*,-11,49*,70*,61*
Cc1scc(C(=O)NNC(=S)NC(C)c2ccccc2)c1C (stereo not given),-18,1,-4,10,6,-15
CS(=O)(=O)N1CCN(c2ccnc3cc(Cl)ccc23)CC1,-16,1,-2,12,3,-18
CN(C(=O)COC(=O)CSc1ccc([N+](=O)[O-])cc1)C1CCS(=O)(=O)C1 (stereo not given),-2,0,-3,44,0,0
CCOc1ccc(CCNC(=O)COC(=O)c2nccnc2N)cc1OCC,2,-1,1,13,0,-18
SMILES,CHO parental Ca,OXTR agonist,OXTR potentiator,OX1R antag-1,V1aR counter,OX1R antag-2
CCN1CCc2c(OCc3ccc(C)cc3)cccc2C1=O,-27,-3,-4,25,-1,-25
Cc1nnc(-c2ccccc2)c[n+]1[O-],3,1,-5,56*,1,-2
CCC1(c2ccc(F)cc2)NC(=O)N(CC(=O)c2cc(C)n(C3CC3)c2C)C1=O (stereo not given),-2,31*,-22,-2,30*,7
O=C(COC(=O)c1ccc([N+](=O)[O-])o1)Nc1ccc(Br)cc1F,0,2,-4,28*,1,-7
CC(=O)c1ccc(N2CCC(c3cc(-c4ccc(Cl)cc4)n[nH]3)CC2)c([N+](=O)[O-])c1,43*,3,-6,28,4,15
CCCCn1nnc(NC(=O)c2ccc([N+](=O)[O-])cc2Cl)n1,-3,0,1,64*,0,-15
O=C(COC(=O)/C=C/c1ccc([N+](=O)[O-])cc1)NNC(=O)c1ccccc1,-10,3,-5,25,2,-4
FC(F)Sc1ccc(NC(=S)NC2CCCCC2)cc1,11,10,-12,42*,10,24
O=C(N/C(=C\c1ccc([N+](=O)[O-])cc1)C(=O)N1CCOCC1)c1ccccc1,-19,0,-6,21,1,-10
O=C(NCc1ccco1)c1ccc2nc3sc4c(c3c(=O)n2c1)CCCC4,-22,-1,0,87*,0,-1
CC1(C)CC(NC(=O)COc2ccc([N+](=O)[O-])cc2)CC(C)(C)N1,-11,0,-13,20,2,-22
Cc1cc(C)n2nc(SCC(=O)Nc3ccc(F)c(F)c3F)nc2n1,-7,4,3,1,2,-24
Cc1csc(NC(=O)c2ccc3ccccc3n2)n1,-14,-2,-5,18,-1,-28
CC1(C(=O)NCc2ccc(Cl)c(Cl)c2)Oc2cccnc2NC1=O (stereo not given),4,25*,-24,3,21*,11
CCN(CC)S(=O)(=O)c1cccc(N=NC2=C(O)CCCC2=O)c1,-2,0,-1,12,0,-17
COCCn1c(SCC#N)nnc1-c1ccccc1O,0,0,-6,6,0,-5
O=C(Nc1ccc(SC(F)F)cc1)c1ccc2nccnc2c1,52*,19,-9,52*,8,86*

# Bioassay records as filed in PubChem.
